# Assay results taken from ChEMBL document CHEMBL1817593, “C5'-Alkyl Substitution Effects on Digitoxigenin α-l-Glycoside Cancer Cytotoxicity” (ACS Med Chem Lett, 2011).
# Legend:
# NCI-H460 [1] = assay: Cytotoxicity against human NCI-H460 cells assessed as cell viability at 500 nM after 48 hrs by MTT assay; type: functional; details: NCI-H460, 48 h, read-out: Activity
# Summary of the method: (§1)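 Viability of NCI-H460 cells was measured by MTT (mitochondrial enzymatic activity) after 48 h exposure, within a dose series spanning 1 nM–10 μM. N = 9, analysed by two-way ANOVA.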
# NCI-H460 [2] = assay: Cytotoxicity against human NCI-H460 cells assessed as cell viability at 50 nM after 48 hrs by MTT assay; type: functional; details: NCI-H460, 48 h, read-out: Activity; summary of the method: as §1
# NCI-H460 [3] = assay: Growth inhibition of human NCI-H460 cells after 48 hrs by MTT assay; type: functional
# Summary of the method: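 NCI-H460 viability measured by MTT (mitochondrial enzymatic activity) after 48 h exposure at 1 nM to 10 μM. GI50 derived from dose-response curves, with N = 9 and two-way ANOVA. Values are the mean of three independent experiments with duplicate determinations.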
# NCI-H460 [4] = assay: Cytotoxicity against human NCI-H460 cells assessed as cell death in serum free medium at 75 nM after 12 hrs by Hoechst 33342/propidium iodide staining based fluorescence microscopy; type: functional
# Summary of the method: (§2)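 NCI-H460 human lung cancer cells exposed 12 h to 10 nM–10 μM drug, including a 50 nM single-concentration test. Nuclei were stained with Hoechst 33342 and necrotic cells with propidium iodide. Apoptotic cells were scored by condensed or fragmented blue nuclei and necrotic cells by red PI staining. Total cell death (apoptosis plus necrosis) was recorded; N = 6.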
# NCI-H460 [5] = assay: Cytotoxicity against human NCI-H460 cells assessed as cell viability at 1 nM after 48 hrs by MTT assay; type: functional; details: NCI-H460, 48 h, read-out: Activity; summary of the method: as §1
# NCI-H460 [6] = assay: Cytotoxicity against human NCI-H460 cells assessed as cell viability at 1000 nM after 48 hrs by MTT assay; type: functional; details: NCI-H460, 48 h, read-out: Activity; summary of the method: as §1
# NCI-H460 [7] = assay: Cytotoxicity against human NCI-H460 cells assessed as cell viability at 100 nM after 48 hrs by MTT assay; type: functional; details: NCI-H460, 48 h, read-out: Activity; summary of the method: as §1
# NCI-H460 [8] = assay: Cytotoxicity against human NCI-H460 cells assessed as cell death in serum free medium at 10 nM after 12 hrs by Hoechst 33342/propidium iodide staining based fluorescence microscopy; type: functional; summary of the method: as §2
# NCI-H460 [9] = assay: Cytotoxicity against human NCI-H460 cells assessed as cell death in serum free medium at 250 nM after 12 hrs by Hoechst 33342/propidium iodide staining based fluorescence microscopy; type: functional; summary of the method: as §2
# NCI-H460 [10] = assay: Cytotoxicity against human NCI-H460 cells assessed as cell viability at 25 nM after 48 hrs by MTT assay; type: functional; details: NCI-H460, 48 h, read-out: Activity; summary of the method: as §1
# NCI-H460 [11] = assay: Cytotoxicity against human NCI-H460 cells assessed as cell death in serum free medium at 25 nM after 12 hrs by Hoechst 33342/propidium iodide staining based fluorescence microscopy; type: functional; summary of the method: as §2
# NCI-H460 [12] = assay: Induction of apoptosis in human NCI-H460 cells in serum free medium after 12 hrs by Hoechst 33342/propidium iodide staining based fluorescence microscopy; type: functional, cell-based; details: for IC50: NCI-H460, 12 h
# Summary of the method: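 NCI-H460 cells treated for 12 h at 10 nM to 10 μM. Total cell death (apoptosis plus necrosis) scored by Hoechst 33342/propidium iodide staining, with N = 6 and two-way ANOVA. IC50 obtained by nonlinear regression. Table values are the mean of three independent experiments with duplicate determinations.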
# NCI-H460 [13] = assay: Induction of apoptosis in human NCI-H460 cells in serum free medium at 50 nM after 12 hrs by Hoechst 33342/propidium iodide staining based fluorescence microscopy; type: functional
# Summary of the method: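 NCI-H460 cells exposed to a single 50 nM concentration for 12 h. Cells stained with Hoechst 33342 and propidium iodide. Blue cells with condensed or fragmented nuclei were scored as apoptotic and red, ruptured cells as necrotic. Result given as % apoptotic cell death; N = 6, one-way ANOVA.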
# NCI-H460 [14] = assay: Cytotoxicity against human NCI-H460 cells assessed as cell death in serum free medium at 10000 nM after 12 hrs by Hoechst 33342/propidium iodide staining based fluorescence microscopy; type: functional; summary of the method: as §2
# NCI-H460 [15] = assay: Cytotoxicity against human NCI-H460 cells assessed as cell death in serum free medium at 100 nM after 12 hrs by Hoechst 33342/propidium iodide staining based fluorescence microscopy; type: functional; summary of the method: as §2
# NCI-H460 [16] = assay: Cytotoxicity against human NCI-H460 cells assessed as cell viability after 48 hrs by MTT assay; type: functional; details: NCI-H460, 48 h
# Summary of the method: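 NCI-H460 cells were exposed to drug for 48 h, and viability was read by MTT as mitochondrial enzymatic activity. GI50 was derived from dose-response curves (1 nM–10 μM). Values are from three independent experiments with duplicate determinations, given with standard error of the mean.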
# NCI-H460 [17] = assay: Cytotoxicity against human NCI-H460 cells assessed as cell death in serum free medium at 500 nM after 12 hrs by Hoechst 33342/propidium iodide staining based fluorescence microscopy; type: functional; summary of the method: as §2
# NCI-H460 [18] = assay: Cytotoxicity against human NCI-H460 cells assessed as cell death in serum free medium at 50 nM after 12 hrs by Hoechst 33342/propidium iodide staining based fluorescence microscopy; type: functional; summary of the method: as §2
# NCI-H460 [19] = assay: Cytotoxicity against human NCI-H460 cells assessed as cell viability at 10 nM after 48 hrs by MTT assay; type: functional; details: NCI-H460, 48 h, read-out: Activity; summary of the method: as §1
# NCI-H460 [20] = assay: Cytotoxicity against human NCI-H460 cells assessed as cell death in serum free medium at 1000 nM after 12 hrs by Hoechst 33342/propidium iodide staining based fluorescence microscopy; type: functional; summary of the method: as §2
SMILES,viability at 0.5 µM (NCI-H460 [1]) [%],viability at 0.05 µM (NCI-H460 [2]) [%],GI50 (NCI-H460 [3]),"GI50 (NCI-H460 [3]; NCI-H460, 48 h) [nM]",Activity (NCI-H460 [4]) [%],viability at 0.001 µM (NCI-H460 [5]) [%],viability at 1 µM (NCI-H460 [6]) [%],viability at 0.1 µM (NCI-H460 [7]) [%],Activity (NCI-H460 [8]) [%],Activity (NCI-H460 [9]) [%],viability at 0.025 µM (NCI-H460 [10]) [%],Activity (NCI-H460 [11]) [%],Activity (NCI-H460 [12]),IC50 (NCI-H460 [12]) [nM],Activity (NCI-H460 [13]) [%],Activity (NCI-H460 [14]) [%],Activity (NCI-H460 [15]) [%],GI50 (NCI-H460 [16]) [nM],Activity (NCI-H460 [17]) [%],Activity (NCI-H460 [18]) [%],other results
CC(C)C[C@@H]1O[C@@H](O[C@H]2CC[C@@]3(C)[C@H](CC[C@@H]4[C@@H]3CC[C@]3(C)[C@@H](C5=CC(=O)OC5)CC[C@]43O)C2)[C@H](O)[C@H](O)[C@H]1O,6.69,26.1,Dose-dependent effect,13,24.5,82.4,5.9,12.4,12.15,68.62,40.6,14.36,Dose-dependent effect,167,9.9487,100,36.73,13.4,100,17.66,viability at 0.01 µM (NCI-H460 [19]): 57.7%; Activity (NCI-H460 [20]): 100%
CCC[C@@H]1O[C@@H](O[C@H]2CC[C@@]3(C)[C@H](CC[C@@H]4[C@@H]3CC[C@]3(C)[C@@H](C5=CC(=O)OC5)CC[C@]43O)C2)[C@H](O)[C@H](O)[C@H]1O,5.87,9.27,Dose-dependent effect,5,34.1,81.4,5.81,7.06,15.86,84.94,16.1,20.15,Dose-dependent effect,116,15.692,100,52.06,4.88,100,23.16,viability at 0.01 µM (NCI-H460 [19]): 39.3%; Activity (NCI-H460 [20]): 100%
CC[C@@H]1O[C@@H](O[C@H]2CC[C@@]3(C)[C@H](CC[C@@H]4[C@@H]3CC[C@]3(C)[C@@H](C5=CC(=O)OC5)CC[C@]43O)C2)[C@H](O)[C@H](O)[C@H]1O,6.13,8.28,Dose-dependent effect,2,71.83,73.2,5.71,6.64,15.02,98.51,10.3,24.93,Dose-dependent effect,56.9,30.625,100,80.15,2.14,100,42.16,viability at 0.01 µM (NCI-H460 [19]): 20%; Activity (NCI-H460 [20]): 100%
CC(C)[C@@H]1O[C@@H](O[C@H]2CC[C@@]3(C)[C@H](CC[C@@H]4[C@@H]3CC[C@]3(C)[C@@H](C5=CC(=O)OC5)CC[C@]43O)C2)[C@H](O)[C@H](O)[C@H]1O,6.11,22.8,Dose-dependent effect,6,37.08,77.4,5.76,9.88,12.81,73.97,35,19.33,Dose-dependent effect,130,15.425,100,45.94,6.32,100,24.42,viability at 0.01 µM (NCI-H460 [19]): 47.3%; Activity (NCI-H460 [20]): 100%
